A selection: hits, their analogues and other compounds. The true share with any hit is near 4%.
GRIN3A LBD mod: modulates the human NR3A ligand-binding domain; NR3A LBD differential scanning fluorimetry, Tm shift; 0% = protein alone, 100% = glycine-bound protein; Tm shift relative to glycine control, % at 25 µM; 340,000 tested, 2.5% active;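 active = melting temperature shift of at least 10% of the positive control shift, at one fixed dose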
H9c2 protect: modulators protecting cardiomyocytes from myocardial damage; AID 588492; 360,000 tested, 0.63% active; H9c2 cardiomyocytes, H2O2 injury protection, ATPLite, 2 h; protection from H2O2 cell death, % at 20 µM;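 active = compounds giving at least 50% protection of heart cells from peroxide-induced death in the single-dose screen, raw or plate-pattern-corrected value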;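 note: 0% = DMSO wells with peroxide and 100% = DMSO wells without peroxide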
hiPSC survival: increases survival of single human iPS cells; hiPSC single-cell survival, ATPlite luminescence; 100% = ROCK inhibitor wells, 0% = DMSO; survival enhancement, % at 20 µM; 360,000 tested, 0.044% active; AID 602274; in the data active = survival enhancement above about 18%;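 note: cells exposed to compounds for 16 hours before the ATP read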
Arrestin-AP2 inh: inhibitors of human beta-arrestin and AP2 interaction; FITC-arrestin peptide / GST-AP2 beads, flow cytometry; AP2 beta2 appendage carries R879A mutation; inhibition, % at 10 µM; 340,000 tested, 0.31% active;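 active = inhibition above a set limit, near 3 SD of compounds lacking own fluorescence, cut at about 54% in these data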;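 note: plate controls were DMSO wells for no effect and 5 µM unlabelled arrestin peptide for full effect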
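System: GST-AP2 R879A bound to glutathione beads, E. coli-expressed. Also added: 50 nM FITC-arrestin peptide. Schedule: compound with beads 12 min RT, then probe 1 h RT. Signal: bead flow cytometry, FITC channel. Read-out basis: percent response.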
SENP1 FRET inh: inhibitors of human SENP1 SUMO protease catalytic domain; Q9P0U3; recombinant SENP1 catalytic domain, CyPet-SUMO1-YPet FRET cleavage; 360,000 tested, 0.21% active; inhibition, % at 10 µM; AID 624204;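 active = inhibition at least 30% at 10 µM, raw YFP signal under a set limit, fluorescence ratio 0.5 to 1.5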;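 note: 0% = enzyme with DMSO and 100% = no enzyme wells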
Target sequence (Q9P0U3 419-644 limits assumed): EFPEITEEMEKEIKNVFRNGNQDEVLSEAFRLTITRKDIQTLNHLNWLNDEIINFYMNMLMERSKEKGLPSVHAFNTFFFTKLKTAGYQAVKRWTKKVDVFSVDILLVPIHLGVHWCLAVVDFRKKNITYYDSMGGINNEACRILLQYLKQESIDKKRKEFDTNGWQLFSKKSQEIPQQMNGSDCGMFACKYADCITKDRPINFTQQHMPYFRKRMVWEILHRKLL
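system = hSENP1 catalytic domain, recombinant | reagent = SFCypet-SUMO1-SFYpet substrate at 25 nM | doses = one dose per compound, 10 µM, 0.5% DMSO | incubation = enzyme reaction for 50 min at room temperature, dark | measured by = FRET, CFP and YFP emission | controls = no-enzyme low, enzyme-DMSO high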
FAS TE block: blocks the thioesterase domain of human fatty acid synthase. P49327. recombinant FAS-TE, OMFH fluorogenic substrate, fluorescence endpoint. inhibition, % at 15 µM. 360,000 tested, 0.67% active;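 active = compounds whose normalised, plate-corrected inhibition of enzyme fluorescence in the single-dose primary screen is 50% or more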;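 note: 0% = DMSO with enzyme and 100% = substrate without enzyme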
Starred values were filed as active, the others as inactive.

What do the screens show for `CC1(C)SC(=S)N(/N=C/c2ccccc2)C1N(O)C(=O)Nc1ccc([N+](=O)[O-])cc1` (stereo not drawn)?
GRIN3A LBD mod: 14*; H9c2 protect: -26; hiPSC survival: -3; Arrestin-AP2 inh: 3; SENP1 FRET inh: 3; FAS TE block: -183

Results for Cc1ccccc1NC(=O)CNC(=O)N1CC(=O)Nc2ccccc21 ?
H9c2 protect: 14; hiPSC survival: -2; SENP1 FRET inh: 0; FAS TE block: -6

What do the screens show for `Clc1ccc(NNc2ccnc3cc(Cl)ccc23)cc1`?
GRIN3A LBD mod: 4; H9c2 protect: -6; hiPSC survival: 0; Arrestin-AP2 inh: 6; SENP1 FRET inh: -22; FAS TE block: 19

How did CCOc1ccccc1NC(=O)C(Sc1nnc2ccccn12)c1ccccc1 (stereo not drawn) do in these assays?
GRIN3A LBD mod: -1; H9c2 protect: 13; hiPSC survival: -1; Arrestin-AP2 inh: 3; SENP1 FRET inh: 3; FAS TE block: -8

How did Cc1cc(C)n2[nH]c(=O)c(N=Nc3ccccc3)c2n1 do in these assays?
GRIN3A LBD mod: 2; H9c2 protect: 0; hiPSC survival: 1; Arrestin-AP2 inh: 3; SENP1 FRET inh: 2; FAS TE block: -8

How did CCOC(=O)CN(C(=O)c1snc(C(N)=O)c1N)C(C(=O)NCCC(C)C)c1ccc(C)cc1 (stereo not drawn) do in these assays?
H9c2 protect: 4; hiPSC survival: -3; SENP1 FRET inh: -2; FAS TE block: 1

What do the screens show for `O=C(Cn1cnc2c(NCc3ccccc3)ncnc21)NCCCc1ccccc1`?
GRIN3A LBD mod: 17*; H9c2 protect: -17; hiPSC survival: 1; Arrestin-AP2 inh: -2; SENP1 FRET inh: -1; FAS TE block: -7

How did O=C(CCc1ccccc1)NNC(=O)COc1ccccc1 do in these assays?
GRIN3A LBD mod: 13*; H9c2 protect: -2; hiPSC survival: -1; Arrestin-AP2 inh: 3; SENP1 FRET inh: 3; FAS TE block: -3

What do the screens show for `COCCN1C(=O)CCC1(C)c1nnnn1Cc1ccccc1` (stereo not drawn)?
hiPSC survival: 0; SENP1 FRET inh: 1; FAS TE block: -11

Results for COc1ccc(C)cc1NC(=O)C(Sc1nnc2ccccn12)c1ccccc1 (stereo not drawn) ?
GRIN3A LBD mod: 15*; H9c2 protect: 5; hiPSC survival: 0; Arrestin-AP2 inh: 10; SENP1 FRET inh: 2; FAS TE block: -2

Results for O=C(COC(=O)c1cc(-c2cccnc2)nc2ccccc12)Nc1ccc(F)cc1F ?
GRIN3A LBD mod: -3; H9c2 protect: 71*; hiPSC survival: 2; Arrestin-AP2 inh: 16; SENP1 FRET inh: 28; FAS TE block: 11

What do the screens show for `COc1ccc(-c2cn(CCc3c[nH]c4ccccc34)nn2)cc1`?
GRIN3A LBD mod: 19*; H9c2 protect: -3; hiPSC survival: -2; Arrestin-AP2 inh: 6; SENP1 FRET inh: 0; FAS TE block: 9

What do the screens show for `COc1ccc(CN2C(=O)C(CC(=O)NC3CC3)CC(C(=O)N(C)C)=C2C)cc1` (stereo not drawn)?
H9c2 protect: -1; hiPSC survival: 1; SENP1 FRET inh: 4; FAS TE block: -7

What do the screens show for `CCOC(=O)c1ccc(NC(=S)N2CCC(O)CC2)cc1`?
GRIN3A LBD mod: -1; H9c2 protect: 2; hiPSC survival: 0; Arrestin-AP2 inh: -11; SENP1 FRET inh: 0; FAS TE block: -3

How did NC(=O)C1CCN(c2oc(-c3ccccc3F)nc2S(=O)(=O)c2ccc(Cl)cc2)CC1 do in these assays?
GRIN3A LBD mod: 4; H9c2 protect: -7; hiPSC survival: 6; Arrestin-AP2 inh: 2; SENP1 FRET inh: 0; FAS TE block: 3

What do the screens show for `COc1cc(-c2coc3c(C(=O)NCc4ccccc4)cccc23)ccc1O`?
H9c2 protect: 1; hiPSC survival: -2; SENP1 FRET inh: 0; FAS TE block: 15

How did CCOC(=O)CC(=O)CSc1nc(N)c(C#N)c(-c2ccc(Cl)cc2)c1C#N do in these assays?
GRIN3A LBD mod: 16*; H9c2 protect: 22; hiPSC survival: 0; Arrestin-AP2 inh: 19; SENP1 FRET inh: 0; FAS TE block: 17

What do the screens show for `CCOc1ccc(C(=O)OCC(=O)NCCNC(=O)COC(=O)c2ccc(OCC)cc2)cc1`?
GRIN3A LBD mod: 14*; H9c2 protect: -2; hiPSC survival: 0; Arrestin-AP2 inh: 36; SENP1 FRET inh: 0; FAS TE block: -7

Screens (PubChem BioAssay)
